In test [1] the target is T1, Toll-like receptor 2 (Homo sapiens, UniProt O60603). As to the kind of experiment: Antagonistic potency at TLR2 expressed in HEK293 cells. Format: functional, cell-based.
In test [2] the target is Toll-like receptor 4 (Homo sapiens, UniProt O00206). As to the kind of experiment: Antagonistic potency at human TLR4 expressed in HEK293 cells. The class given is functional, cell-based.
Test [3] concerns the target T1, Toll-like receptor 2. As to the kind of experiment: Antagonistic activity at TLR in human PBMC. The class given is functional. The gist of the method:
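PBMCs purified from heparinized blood of healthy human donors, seeded at 50,000 cells per well. Pam3CysSK4 (50 ng/ml) added together with compound at 30, 10, 3, 1, 0.3, 0.1 and 0.03 µM; 6 h at 37 °C. Supernatants collected by centrifugation, stored at -20 °C, TNFα measured by ELISA.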

T1 sequence (O60603 whole entry): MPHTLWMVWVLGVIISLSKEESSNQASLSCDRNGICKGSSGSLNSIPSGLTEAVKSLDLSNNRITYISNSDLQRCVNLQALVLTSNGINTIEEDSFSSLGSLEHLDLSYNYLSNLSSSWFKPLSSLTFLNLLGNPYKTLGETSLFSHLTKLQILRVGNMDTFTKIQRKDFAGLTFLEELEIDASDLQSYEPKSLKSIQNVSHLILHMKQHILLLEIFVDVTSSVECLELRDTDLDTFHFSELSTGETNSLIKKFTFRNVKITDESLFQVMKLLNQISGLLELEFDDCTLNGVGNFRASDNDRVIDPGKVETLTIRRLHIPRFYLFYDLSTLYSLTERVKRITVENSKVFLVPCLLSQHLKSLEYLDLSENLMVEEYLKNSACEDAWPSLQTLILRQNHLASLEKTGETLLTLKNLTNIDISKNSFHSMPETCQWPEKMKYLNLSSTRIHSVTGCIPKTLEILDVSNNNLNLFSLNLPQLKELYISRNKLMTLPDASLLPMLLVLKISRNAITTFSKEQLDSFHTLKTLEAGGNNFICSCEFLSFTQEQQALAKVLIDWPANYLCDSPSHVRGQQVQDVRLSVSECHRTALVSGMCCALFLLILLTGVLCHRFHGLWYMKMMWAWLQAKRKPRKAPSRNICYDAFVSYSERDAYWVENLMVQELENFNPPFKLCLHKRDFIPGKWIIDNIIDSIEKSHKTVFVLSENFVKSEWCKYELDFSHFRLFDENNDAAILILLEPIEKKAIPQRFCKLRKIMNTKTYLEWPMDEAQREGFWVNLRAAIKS
Chain of Toll-like receptor 4 (O00206 whole entry): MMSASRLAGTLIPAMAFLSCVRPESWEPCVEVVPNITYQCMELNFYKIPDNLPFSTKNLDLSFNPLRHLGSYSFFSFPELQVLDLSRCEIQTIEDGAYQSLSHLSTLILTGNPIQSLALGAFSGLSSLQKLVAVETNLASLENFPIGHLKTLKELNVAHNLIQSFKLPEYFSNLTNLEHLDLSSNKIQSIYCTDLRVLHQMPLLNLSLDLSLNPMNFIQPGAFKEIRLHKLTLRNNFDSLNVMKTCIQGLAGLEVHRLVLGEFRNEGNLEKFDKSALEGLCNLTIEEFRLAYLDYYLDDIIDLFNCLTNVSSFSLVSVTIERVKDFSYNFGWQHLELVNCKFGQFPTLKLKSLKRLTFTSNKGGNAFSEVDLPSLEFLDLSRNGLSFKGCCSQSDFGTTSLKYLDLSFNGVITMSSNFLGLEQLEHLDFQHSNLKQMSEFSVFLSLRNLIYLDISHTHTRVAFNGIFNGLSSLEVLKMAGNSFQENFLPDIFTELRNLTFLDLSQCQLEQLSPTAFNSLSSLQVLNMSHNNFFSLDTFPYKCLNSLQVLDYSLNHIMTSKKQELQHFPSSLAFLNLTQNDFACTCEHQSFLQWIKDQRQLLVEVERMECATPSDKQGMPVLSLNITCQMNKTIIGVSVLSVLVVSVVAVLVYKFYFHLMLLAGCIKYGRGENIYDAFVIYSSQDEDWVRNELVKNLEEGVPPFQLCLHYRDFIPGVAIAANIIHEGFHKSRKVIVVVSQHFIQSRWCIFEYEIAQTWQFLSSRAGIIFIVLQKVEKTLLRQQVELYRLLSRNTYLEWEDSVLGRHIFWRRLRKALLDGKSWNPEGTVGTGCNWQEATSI

The IC50 is the concentration at which inhibition is half-maximal. In test [1], `CCCCCCCCCCCCCC(=O)O[C@H](COCC[C@@H](CCCCCCC)OC(=O)CCCCCCCCCCC)COP(=O)(O)OCCNC(=O)C(Cc1ccc(O)cc1)C(=O)O` (some centres undefined) showed an IC50 of 1250 nM.
With `CCCCCCCCCCCCCC(=O)N[C@@H](COCC[C@@H](CCCCCCC)OC(=O)CCCCCCCCCCC)COP(=O)(O)OCCNC(=O)C(Cc1ccc(O)cc1)C(=O)O` (some centres undefined), the IC50 was 22000 nM in test [1] and 250 nM in test [2].
The molecule `CCCCCCCCCCCCCC(=O)N[C@H](COCC[C@@H](CCCCCCC)OC(=O)CCCCCCCCCCC)COP(=O)(O)OCCNC(=O)CCc1ccc(O)cc1` displayed an IC50 in test [1] of 2150 nM.
Take `CCCCCCCCCCCCCC(=O)N[C@H](COCC[C@H](CCCCCCC)OC(=O)CCCCCCCCCCC)COP(=O)(O)OCCNC(=O)C(Cc1ccc(O)cc1)C(=O)O` (some centres undefined): the IC50 was 6460 nM in test [1] and 160 nM in test [2].
On the same counts, the results for `CCCCCCCCCCCCCC(=O)N[C@@H](COCC[C@H](CCCCCCC)OC(=O)CCCCCCCCCCC)COP(=O)(O)OCCNC(=O)C(Cc1ccc(O)cc1)C(=O)O` (some centres undefined) are 6900 nM and 80 nM.
As to `CCCCCCCCCCCCCC(=O)N[C@@H](COP(=O)(O)OCCNC(=O)C(Cc1ccc(O)cc1)C(=O)O)C(=O)OCC[C@@H](CCCCCCC)OC(=O)CCCCCCCCCCC` (some centres undefined), in test [1], half-maximal inhibition (IC50) required 950 nM.
`CCCCCCCCCCCCCC(=O)N[C@H](COCC[C@@H](CCCCCCC)NC(=O)CCCCCCCCCCC)COP(=O)(O)OCCNC(=O)C(Cc1ccc(O)cc1)C(=O)O` (some centres undefined): in test [1], 5200 nM corresponded to half-maximal inhibition (IC50).
Turning to `CCCCCCCCCCCCCC(=O)N[C@H](COCC[C@@H](CCCCCCC)OC(=O)CCCCCCCCCCC)COP(=O)(O)OCCNC(=O)C(Cc1ccc(O)cc1)C(=O)O` (some centres undefined), the IC50 was 3070 nM in test [1], 350 nM in test [2] and 1600 nM in test [3].
As for `CCCCCCCCCCCCCC(=O)N[C@@H](COP(=O)(O)OCCNC(=O)C(Cc1ccc(O)cc1)C(=O)O)C(=O)NCC[C@@H](CCCCCCC)OC(=O)CCCCCCCCCCC` (some centres undefined), the IC50 in test [1] stood at 900 nM.

(Values after ChEMBL document CHEMBL1141958, “Toll-like receptor 2 antagonists. Part 1: preliminary SAR investigation of novel synthetic phospholipids” (Bioorg Med Chem Lett, 2005).)
